The subject of series [1] is male C57BL/6J mice. Kind of series: Histopathology after single subcutaneous injection. The format is in vivo, mouse. The note with it: for Organ toxicity by histopathology, overall: single sc dose, any dose level tested (1, 3, 10 mg/kg). Summed up: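 After the single sc dose (1, 3 or 10 mg/kg, 25% DMSO/saline, 9-day observation), two representative mice per group were fixed in 10% formalin. A veterinary pathologist examined cecum, duodenum, heart, ileum, kidney, liver, lung, pancreas, spleen and stomach, blinded to animal identity.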

The subject of series [2] is male C57BL/6J mice. In words: Escalating single dose subcutaneous injections: animal weight and behavior. The format is in vivo, mouse. The note with it: for Weight loss: single sc injection at 1, 3, and 10 mg/kg, observed 9 days. In outline: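 Male C57BL/6J mice, 8 weeks old, were acclimatised 3 days after arrival. Groups of four received one sc dose of 1, 3 or 10 mg/kg in up to 200 μL 25% DMSO/saline. Doses were set by UV/vis using ε 69 500 M–1·cm–1 near 315 nm. Mice were weighed daily for 9 days, then sacrificed. Humane end point was visible duress or weight loss over 15% of starting weight.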

The subject of series [3] is male C57BL/6J mice. In words: Serum markers of liver and kidney damage after single subcutaneous injection. The format is in vivo, mouse. The note with it: single sc dose 1, 3, 10 mg/kg; dose stated in the value. Summed up: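 All mice from the single sc dose groups (1, 3, 10 mg/kg in 25% DMSO/saline, n = 4, 9-day observation) were bled retro-orbitally. Serum was obtained by centrifugation at 6000 rpm for 5 min. ALT, AST, total bilirubin, BUN and creatinine were measured externally, blinded to animal identity.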

The nature of series [4]: Serum levels after subcutaneous injection. It counts as in vivo, mouse. As to conditions: male C57BL/6J mice, 10 mg/kg sc.
Series [5] in a line: Liver microsomal stability. As to conditions: 1 mg/mL mouse liver microsomes, 37 °C, 60 min, with and without NADPH. The format is in vitro ADME. In outline: (§1)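 Test compound was incubated with 1 mg/mL human or mouse liver microsomes at 37 °C in 100 mM KH2PO4, 3 mM MgCl2, pH 7.4, with or without 2 mM NADPH. After 60 min, ice-cold methanol was added, samples sat on ice for 10 min or more, then were diluted with water and centrifuged. Analysis was by LC/MS/MS as percent remaining versus time zero, in duplicate.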

Series [6] has as its system male C57BL/6J mice. Kind of series: Histopathology after multiple subcutaneous injections. The format is in vivo, mouse.
Series [7] can be described thus: Liver microsomal stability. It counts as in vitro ADME. The note with it: 1 mg/mL human liver microsomes, 37 °C, 60 min, with and without NADPH. Summed up: as §1
On the technique in general: Microsomes from liver hold many membrane-bound enzymes, among them those of drug oxidation.

Series [8] relates to liver tissue of male C57BL/6J mice. In words: Liver uptake of fluorescein-polyamide conjugates. The format is in vivo, mouse. As to conditions: 50 nmol (∼3 mg/kg), sacrificed 24 h later.
Series [9] relates to male C57BL/6J mice. In words: Serum markers of liver and kidney damage after multiple subcutaneous injections. It counts as in vivo, mouse. The note with it: 1 mg/kg sc every 3 days, three injections. Summed up:
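Male C57BL/6J mice, 8 weeks old, were dosed in groups of three with 1 mg/kg sc every 3 days for three injections and sacrificed 2 days after the last. Weight was recorded on injection days and at the end point. Retro-orbital blood was spun at 6000 rpm for 5 min. Serum ALT, AST, total bilirubin, BUN and creatinine were assayed blinded.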

The test system of the next series is p53. Kind of series: p53 protein ELISA. As to conditions: LNCaP cells. The format is cell-based. Summed up:
(§2)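 LNCaP cells were treated with 10 μM test compound for 72 h. Controls were DMSO vehicle and 1 μM doxorubicin for 24 h. RPB1 was measured with an RPB1-specific ELISA kit and total p53 with a pan-p53 ELISA kit, each following the kit instructions, in biological triplicates.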
(In general: An ELISA detects its analyte on a solid surface through an enzyme-linked reagent.)

For the next series, the system named is LNCaP cells. Kind of series: Alkaline comet assay. As to conditions: 10 μM, 48 h. The format is cell-based. Summed up: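 LNCaP cells were seeded at 100 000 per well and left to adhere 36–48 h. They were then exposed to 10 μM test compound for 48 h, with 5 μM doxorubicin for 4 h as the comparator. DNA damage was assessed with a commercial comet kit after gentle harvest in PBS. Slides were imaged by confocal microscopy at 10×, and more than 100 comets were scored per condition as percentage of DNA in the tail.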

Series [10] deals with male C57BL/6J mice. In words: Hematological analysis of wild-type mice after six injections. It counts as in vivo, mouse. The note with it: six injections sc 1 mg/kg, before treatment vs at sacrifice. In outline:
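Five healthy male C57BL/6J mice were bled retro-orbitally into K2EDTA tubes for baseline haematology and allowed 1 week to recover. They then received test compound 1 mg/kg sc in 20% DMSO/normal saline every 3 days for six injections. They were bled again 2 days after the final injection and euthanised. Serum and haematology samples were prepared separately; serum ALT, AST, total bilirubin, BUN and creatinine were measured. Data are the mean of five animals ± std.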

A further series concerns p21, IGFBP3, and GADD45A. In words: Quantitative RT-PCR of p53 responsive genes. It counts as cell-based. The note with it: LNCaP cells, 1, 3, 10 μM, 72 h. In outline:
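LNCaP cells were seeded at 50 000 per well, left to adhere 36–48 h, and treated with 1, 3 or 10 μM test compound for 72 h. Total RNA was extracted on columns and reverse transcribed. p21, IGFBP3 and GADD45A were quantified by SYBR Green real-time PCR relative to β-glucuronidase, in biological replicates.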

Another series has as its system RPB1. In words: RPB1 protein ELISA. It counts as cell-based. As to conditions: LNCaP cells. Summed up:
as §2

Setting [11] is: single sc dose 3 mg/kg, 3 mg/kg.
Where [12] appears, read: 1 mg/kg sc every 3 days, three injections.

The values below come from PMC3788622 (Journal of Medicinal Chemistry, 2013).

“Also recorded” adds a separate entry of the source.

Turning to `Cn1cc2cc1C(=O)NCCCC(=O)Nc1cn(C)c(n1)C(=O)Nc1cc(n(C)c1)C(=O)Nc1cc(n(C)c1)C(=O)Nc1cc(n(C)c1)C(=O)NCC[C@@H](N)C(=O)Nc1cn(C)c(n1)C(=O)Nc1cc(n(C)c1)C(=O)Nc1cc(n(C)c1)C(=O)N2` [Polyamide 5], the “Organ toxicity by histopathology, overall” value in the series on male C57BL/6J mice [1] was “did affect the kidney and liver”. Also, the Weight loss result in the series on male C57BL/6J mice [2] is given as “did not cause significant weight loss; also recorded: less effect on animal weight than 1”. The “Elevation of serum markers of liver and kidney damage (in words)” value (“Elevation” for short) with male C57BL/6J mice [3] was “caused levels of ALT and AST to increase in a dose-dependent manner”. In addition, in [4], the “Serum bioavailability after subcutaneous injection” value is recorded as “bioavailable”.
In the case of `CC(=O)N[C@@H](CNC(=O)c1cc(NC(=O)c2cc(NC(=O)c3cc(NC(=O)c4nccn4C)cn3C)cn2C)cn1C)CC(=O)Nc1cn(C)c(C(=O)Nc2cc(C(=O)Nc3cc(C(=O)Nc4cc(C(=O)NCCCN(C)CCCNC(=O)c5cccc(C(=O)O)c5)n(C)c4)n(C)c3)n(C)c2)n1` [Polyamide 4, ImPyPyPy-3-(R)^AcHNγ-ImPyPyPy∼NHMe∼IPA], the “Kidney lesions by histopathology (in words)” value in the series on male C57BL/6J mice [1] (single sc dose 1 mg/kg) is “Milder tubular regeneration and karyomegaly”; in the series with male C57BL/6J mice [1] (setting [11]) it was “Moderate atypical tubular regeneration (karyomegaly, tubular attenuation, mitotic figures) and/or tubular epithelial necrosis and apoptosis”; in the series with male C57BL/6J mice [1] (single sc dose 10 mg/kg), “Moderate atypical tubular regeneration (karyomegaly, tubular attenuation, mitotic figures) and/or tubular epithelial necrosis and apoptosis”; in the series with male C57BL/6J mice [6] (1 mg/kg sc, two injections), “hyaline droplet accumulation”. Moreover, the “Liver lesions by histopathology (in words)” value in the series with male C57BL/6J mice [1] (single sc dose 1 mg/kg) is “Mild hepatocellular necrosis and apoptosis”; in the series on male C57BL/6J mice [1] (setting [11]), “multifocal bridging hepatocellular necrosis and apoptosis”; in the series with male C57BL/6J mice [1] (single sc dose 10 mg/kg) it was “multifocal bridging hepatocellular necrosis and apoptosis”; in the series with male C57BL/6J mice [6] (1 mg/kg sc, two injections), “marked hepatocellular necrosis and apoptosis”. Besides, the “Spleen lesions by histopathology (in words)” value with male C57BL/6J mice [1] (single sc dose 3 mg/kg) and with male C57BL/6J mice [1] (single sc dose 10 mg/kg) was “Mild lymphoid apoptosis in the white pulp of the spleen” each time. Besides, the “Percent intact after 1 h incubation” value in series [5] and in series [7] was “less than 5%” throughout. Moreover, the Behavior and appearance result with male C57BL/6J mice [2] (single sc injection, 3 mg/kg) is “hunched posture, loss of mobility, and acute morbidity”; in the series on male C57BL/6J mice [2] (single sc injection, 10 mg/kg), “hunched posture, loss of mobility, and acute morbidity”. The “Dose tolerated (only tolerated at)” value in the series on male C57BL/6J mice [2] (single sc injection, 1, 3, 10 mg/kg tested) is 1 mg/kg. Further, the “Elevation” value in the series on male C57BL/6J mice [3] was “marked and severe elevations of AST, ALT, and total bilirubin at both 3 and 10 mg/kg; also recorded: significantly elevated creatinine and BUN at 10 mg/kg and elevated BUN at 3 mg/kg”.
Consider `CC(=O)N[C@H](CCNC(=O)c1cc(NC(=O)c2cc(NC(=O)c3cc(NC(=O)c4nccn4C)cn3C)cn2C)cn1C)C(=O)Nc1cn(C)c(C(=O)Nc2cc(C(=O)Nc3cc(C(=O)Nc4cc(C(=O)NCCCN(C)CCCNC(=S)Nc5ccc(-c6c7ccc(=O)cc-7oc7cc(O)ccc67)c(C(=O)O)c5)n(C)c4)n(C)c3)n(C)c2)n1` [Polyamide 8], for which the “Nuclear fluorescence in liver sections” value in series [8] is recorded as “less nuclear fluorescence in liver sections than the other FITC–polyamide conjugates”.
In the case of `CN(CCCNC(=O)c1cccc(C(=O)O)c1)CCCNC(=O)c1cc(NC(=O)c2cc(NC(=O)c3cc(NC(=O)c4nc(NC(=O)C[C@@H](N)CNC(=O)c5cc(NC(=O)c6cc(NC(=O)c7cc(NC(=O)c8nccn8C)cn7C)cn6C)cn5C)cn4C)cn3C)cn2C)cn1C` [Polyamide 2, ImPyPyPy-3-(R)^H2Nγ-ImPyPyPy∼NHMe∼IPA], in the series with male C57BL/6J mice [1] (single sc dose 3 mg/kg), the “Kidney lesions by histopathology (in words)” value is “Moderate atypical tubular regeneration (karyomegaly, tubular attenuation, mitotic figures) and/or tubular epithelial necrosis and apoptosis”; the “Liver lesions by histopathology (in words)” value was “Mild hepatocellular necrosis and apoptosis”. Further, in the series with male C57BL/6J mice [1] (single sc dose 10 mg/kg), the “Liver lesions by histopathology (in words)” value is “diffuse hepatocellular necrosis and apoptosis”; the “Spleen lesions by histopathology (in words)” value was “Mild lymphoid apoptosis in the white pulp of the spleen”. Besides, the “Alteration of liver and kidney serum markers (in words)” value with male C57BL/6J mice [9] is “elevated AST and ALT”. Further, in the series on male C57BL/6J mice [6] (setting [12]), the “Kidney lesions by histopathology (in words)” value is “mild variable tubular attenuation, karyomegaly, and epithelial necrosis and apoptosis”; the “Liver lesions by histopathology (in words)” value is “mild multifocal hepatocellular necrosis and apoptosis”. Moreover, the Weight loss result with male C57BL/6J mice [2] is “significant weight loss only at 10 mg/kg”. The “Elevation” value in the series on male C57BL/6J mice [3] is “severe elevation of AST, ALT, and total bilirubin at 10 mg/kg and to a lesser extent at 3 mg/kg; also recorded: elevated BUN at 10 mg/kg”.
Take `CC(=O)N[C@H](CCNC(=O)c1cc(NC(=O)c2cc(NC(=O)c3cc(NC(=O)c4nccn4C)cn3C)cn2C)cn1C)C(=O)Nc1cn(C)c(C(=O)Nc2cc(C(=O)Nc3cc(C(=O)Nc4cc(C(=O)NCCCN(C)CCCNC(=O)c5cccc(C(=O)O)c5)n(C)c4)n(C)c3)n(C)c2)n1` [Polyamide 3, ImPyPyPy-2-(R)^AcHNγ-ImPyPyPy∼NHMe∼IPA]: in the series on male C57BL/6J mice [1], the “Organ toxicity by histopathology, overall” value was “no detectable toxicity”. Also, the “Alteration of liver and kidney serum markers (in words)” value in the series on male C57BL/6J mice [9] is “no histopathologic lesions consistent with toxicity or alterations in liver and kidney serum markers”. In the series on male C57BL/6J mice [6] (setting [12]), the “Histopathologic lesions, overall” value is on record as “no histopathologic lesions consistent with toxicity”. Further, the “Cellular level of p53 protein” value in the series on p53 (10 μM, 72 h) is recorded as “increased”. In addition, the “DNA damage (genomic fragmentation) by comet assay” value with LNCaP cells was “no increase in genomic fragmentation; also recorded: did not result in increased DNA damage”. The “Hematologic changes (in words)” value in the series on male C57BL/6J mice [10] was “No significant hematologic changes”. The “Transcripts of p53 responsive genes p21, IGFBP3, and GADD45A” value in the series with p21, IGFBP3, and GADD45A is given as “induced by 3 in a dose-dependent fashion; also recorded: increased”. In addition, the RPB1 protein level entry in the series on RPB1 (10 μM, 72 h) is reported as “reduced RPB1 levels”. In addition, in the series on male C57BL/6J mice [3], the “Elevation” value was “no elevation of these markers at the dose levels tested”.
As for `COc1cccc2c1C(=O)c1c(O)c3c(c(O)c1C2=O)C[C@@](O)(C(=O)CO)C[C@@H]3O[C@H]1C[C@H](N)[C@H](O)[C@H](C)O1` [doxorubicin, reference compound], in the series on p53 (1 μM, 24 h), the “Cellular level of p53 protein” value is “increases”. Besides, the RPB1 protein level result in the series on RPB1 (1 μM, 24 h) is “decreases”.
Consider `CC(=O)N[C@@H](CNC(=O)c1cc(NC(=O)c2cc(NC(=O)c3cc(NC(=O)c4nccn4C)cn3C)cn2C)cn1C)CC(=O)Nc1cn(C)c(C(=O)Nc2cc(C(=O)Nc3cc(C(=O)Nc4cc(C(=O)NCCCN(C)CCCNC(=S)Nc5ccc(-c6c7ccc(=O)cc-7oc7cc(O)ccc67)c(C(=O)O)c5)n(C)c4)n(C)c3)n(C)c2)n1` [Polyamide 9], for which, in series [8], the “Nuclear fluorescence in liver sections” value is given as “the most intense nuclear fluorescence in liver sections”.
